This is an account of results in ChEMBL document CHEMBL1153852, “Steroidal lactones as inhibitors of 17beta-hydroxysteroid dehydrogenase type 5: chemical synthesis, enzyme inhibitory activity, and assessment of estrogenic and androgenic activities” (Eur J Med Chem, 2009).

For orientation: inhibition means the share of the control response that was lost under treatment. As usually defined, the pIC50 is the negative decadic logarithm of the IC50, by convention in mol/L.

In assay [1] the target is T1, 17-beta-hydroxysteroid dehydrogenase type 1 (Homo sapiens) (UniProt P14061).
T1 sequence (whole entry): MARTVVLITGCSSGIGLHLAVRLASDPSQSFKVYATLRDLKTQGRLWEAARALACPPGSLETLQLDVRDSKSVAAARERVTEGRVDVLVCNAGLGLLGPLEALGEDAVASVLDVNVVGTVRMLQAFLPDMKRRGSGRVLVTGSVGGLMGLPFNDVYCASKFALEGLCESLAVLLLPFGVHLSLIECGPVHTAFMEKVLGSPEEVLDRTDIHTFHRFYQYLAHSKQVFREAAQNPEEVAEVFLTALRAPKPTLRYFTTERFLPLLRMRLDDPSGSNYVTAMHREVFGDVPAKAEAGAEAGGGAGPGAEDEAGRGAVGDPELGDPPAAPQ
In words: Inhibition of human 17beta-HSD1 expressed in HEK293 cells assessed as enzyme-mediated transformation of [14C]-E1 in to [14C]-E2 at 0.1 uM. It is filed as cell-based.

Assay [2] deals with T2, 17-beta-hydroxysteroid dehydrogenase type 3 (Homo sapiens) (UniProt P37058).
T2 sequence (whole entry): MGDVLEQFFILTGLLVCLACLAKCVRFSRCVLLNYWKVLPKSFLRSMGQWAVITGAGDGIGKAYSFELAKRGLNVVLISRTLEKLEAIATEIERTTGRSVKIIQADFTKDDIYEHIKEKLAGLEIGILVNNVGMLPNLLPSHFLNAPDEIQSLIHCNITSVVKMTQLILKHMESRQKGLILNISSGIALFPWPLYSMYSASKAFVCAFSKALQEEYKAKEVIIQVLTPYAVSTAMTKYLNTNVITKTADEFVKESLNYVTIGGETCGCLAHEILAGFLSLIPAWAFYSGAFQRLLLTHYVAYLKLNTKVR
Kind of assay: Inhibition of human 17beta-HSD3 expressed in HEK293 cells assessed as enzyme-mediated transformation of [14C]-4-androstene-3,17-dione in to [14C]-testosterone at 1 uM. It is filed as cell-based.

In assay [3] the target is T1, 17-beta-hydroxysteroid dehydrogenase type 1 (Homo sapiens). In words: Inhibition of human 17beta-HSD1 expressed in HEK293 cells assessed as enzyme-mediated transformation of [14C]-E1 in to [14C]-E2 at 1 uM. It is filed as cell-based.
The target of assay [4] is T3, Aldo-keto reductase family 1 member C3 (Homo sapiens) (UniProt P42330).
T3 sequence (whole entry): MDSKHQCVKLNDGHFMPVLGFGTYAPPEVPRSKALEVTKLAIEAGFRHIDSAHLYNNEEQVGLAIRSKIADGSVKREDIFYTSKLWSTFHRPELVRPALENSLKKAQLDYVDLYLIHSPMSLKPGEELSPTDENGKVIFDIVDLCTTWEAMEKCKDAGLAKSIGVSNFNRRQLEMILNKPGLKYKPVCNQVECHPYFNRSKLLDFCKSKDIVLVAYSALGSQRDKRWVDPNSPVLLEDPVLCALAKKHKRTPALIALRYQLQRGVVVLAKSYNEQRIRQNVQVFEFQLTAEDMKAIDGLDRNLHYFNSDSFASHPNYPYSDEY
Kind of assay: Inhibition of human 17beta-HSD5 expressed in HEK293 cells assessed as enzyme-mediated transformation of [14C]-4-androstene-3,17-dione in to [14C]-testosterone at 3 uM after 18 hrs. It is filed as cell-based. An outline of the steps:
(§1)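 Intact HEK-293 cells stably over-expressing human 17β-HSD5, in freshly changed culture medium. [14C]-4-androstene-3,17-dione is added at 100 nM with inhibitor from an ethanolic solution; controls get ethanol only. After 18 h the conversion to [14C]-T is measured.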

For assay [5], the target named is T3, Aldo-keto reductase family 1 member C3 (Homo sapiens). In words: Inhibition of human 17beta-HSD5 expressed in HEK293 cells assessed as enzyme-mediated transformation of [14C]-4-androstene-3,17-dione in to [14C]-testosterone at 0.3 uM after 18 hrs. It is filed as cell-based. In short, it runs like this:
as §1

Assay [6] has as its target T4, Aldo-keto reductase family 1 member C3 (Homo sapiens, UniProt P42330).
T4 sequence (P42330 whole entry): T3 sequence (whole entry)
In words: Inhibition of human 17beta-HSD5 expressed in HEK293 cells assessed as enzyme-mediated transformation of [14C]-4-androstene-3,17-dione in to [14C]-testosterone after 18 hrs. The class given is cell-based. In short, it runs like this: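 Intact HEK-293 cells stably over-expressing human 17β-HSD5, in fresh culture medium. [14C]-4-androstene-3,17-dione 0.1 μM with inhibitor added in ethanol (ethanol alone as control), 18 h.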

In assay [7] the target is T2, 17-beta-hydroxysteroid dehydrogenase type 3 (Homo sapiens). In words: Inhibition of human 17beta-HSD3 expressed in HEK293 cells assessed as enzyme-mediated transformation of [14C]-4-androstene-3,17-dione in to [14C]-testosterone at 0.1 uM. It is filed as cell-based.
Assay [8] has as its system ZR-75-1. In words: Estrogenic activity in human ZR-75-1 cells expressing estrogen receptor assessed as estrogen-induced cell proliferation at 0.03 uM after 9 days relative to estrogen. The class given is functional, cell-based. An outline of the steps:
(§2)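 ZR-75-1 cells are resuspended in phenol red-free RPMI 1640 with 5% dextran-charcoal-treated FBS and seeded at 10,000 cells/well. After 3 days of adhesion, lactones from ethanol stocks are added alone or with E2 (0.1 nM). Cells grow 9 days at 37 °C in 5% CO2, with medium changed every 2–3 days. DNA is measured by DABA fluorescence; E2-induced growth is set to 100%.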

Assay [9] has as its system ZR-75-1. In words: Antiestrogenic activity in human ZR-75-1 cells expressing estrogen receptor assessed as inhibition of estrogen-induced cell proliferation at 0.1 nM after 9 days relative to estrogen. The class given is functional, cell-based.
The subject of assay [10] is ZR-75-1. In words: Estrogenic activity in human ZR-75-1 cells expressing estrogen receptor assessed as estrogen-induced cell proliferation at 1 uM after 9 days relative to estrogen. It is filed as functional. An outline of the steps:
as §2

A short description of assay [11]: Antiandrogenic activity in mouse SC115 cells expressing androgen receptor assessed as inhibition of DHT-induced cell proliferation at 1 uM after 10 days relative to DHT. It is filed as functional. The note with it: 240 h. In short, it runs like this:
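SC115 Shionogi clone chosen for high DHT sensitivity; plated at 20,000 cells/well in MEM with 2% dextran-coated charcoal-treated FCS. After 24 h, medium changed and compound (0.1 or 1 μM) added with 0.3 nM DHT; ethanol 0.01% final. 10 days at 37 °C, medium changed every 3–4 days. Growth read as DNA content (DABA fluorescence); DHT-stimulated growth set to 100%; triplicates, mean ± SEM.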

The species entered for assay [12] is Mus musculus. In words: Androgenic activity in mouse SC115 cells expressing androgen receptor assessed as DHT-induced cell proliferation at 0.1 uM after 10 days relative to DHT. It is filed as functional, cell-based. An outline of the steps: (§3)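 SC115 Shionogi clone selected for DHT sensitivity, in MEM with 2% dextran-charcoal-treated FCS, seeded at 20,000 cells/well. After 24 h the medium is renewed and lactones added at 0.1 and 1, without DHT. Final ethanol is 0.01%. Cells are grown 10 days at 37 °C in 5% CO2, with medium changed every 3–4 days. DNA is measured by DABA fluorescence; DHT-stimulated growth is set to 100%.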

The species entered for assay [13] is Mus musculus. In words: Androgenic activity in mouse SC115 cells expressing androgen receptor assessed as DHT-induced cell proliferation at 1 uM after 10 days relative to DHT. The class given is functional, cell-based. An outline of the steps: as §3

pIC50: −log10 of the molar value. The source made the active and inactive calls. The rule behind the calls is not given here.

As to `CC1CC[C@@]2(CC[C@H]3[C@@H]4CCc5ccccc5[C@H]4CC[C@@]32C)OC1=O` (stereo not given in full), the inhibition was 21% in assay [1]; 64% in assay [2]; 21% in [3]; 94% in [4]; 91% in assay [5]; 25% in assay [7]. Further, the pIC50 in assay [6] is 8.21.

For the compound `CCCCN(C)C(=O)CCCCCCCCCC[C@@H]1Cc2cc(O)ccc2[C@H]2CC[C@]3(C)[C@@H](O)[C@H](Cl)C[C@H]3[C@H]12`, the result in assay [8] and in [10] was inactive. Also, the result in assay [9] was Active.

As to `C[C@]12CC[C@@H]3c4ccccc4CC[C@H]3[C@@H]1CC[C@@]21CCCC(=O)O1`, the inhibition in [1] is 21%; in assay [2], 64%; in assay [3], 21%; in [4] it was 95%; in assay [5], 93%; in assay [7], 25%. Besides, in assay [6], the pIC50 is 8.00.

`CC(C)(O)C(=O)Nc1ccc([N+](=O)[O-])c(C(F)(F)F)c1` [HYDROXYFLUTAMIDE]: the inhibition at 1 µM in [11] worked out at 94%. The outcome in assay [12] and in assay [13] was inactive.
